Data set [1] relates to RVFV (rRVFVΔNSs::Katushka). The experiment in a line: microbe, parasite or virus in culture. It is filed as cell-based, Rift Valley fever virus. As to conditions: for EC50: Rift Valley fever virus, A549, read-out: EC50 other.
A further data set can be described thus: in vitro. Particulars: human.
Data set [2] deals with EV1. The experiment in a line: microbe, parasite or virus in culture. As to conditions: for EC50: Enterovirus B, read-out: EC50 other. The data set is classed as cell-based, Echovirus 1.
Data set [3] relates to EV1. The experiment in a line: microbe, parasite or virus in culture. It is filed as cell-based, Echovirus 1. As to conditions: for EC50: Enterovirus B, RPE, read-out: EC50 CTxG.
Another data set relates to HIV-1. The experiment in a line: HIV-1 infection of TZM-bl cells, firefly luciferase under HIV-1 LTR promoter. It is filed as cell-based, Human immunodeficiency virus 1.
The test system of data set [4] is ZIKV FB-GWUH-2016 strain. The experiment in a line: Viability and death of ZIKV-infected RPE cells. It is filed as cell-based, Zika virus. Particulars: for SI (minimal selectivity index, CC50/EC50): ZIKV, RPE cells; for EC50: Zika virus, RPE.
The subject of data set [5] is ZIKV FB-GWUH-2016 strain. The experiment in a line: ZIKV titer from compound-treated RPE cells, plaque assay on Vero-E6 cells. Particulars: for antiviral activity in repeat experiments: ZIKV, RPE cells, repeated CTG, CTxG and virus titration; for EC50: Zika virus, read-out: EC50 other. The data set is classed as cell-based, Zika virus. Put shortly: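 Medium for ZIKV infection: DMEM-F12 with 2% FBS, 2 mM L-glutamine, 0.25% sodium bicarbonate and 50 U/ml PenStrep, applied after 24 h growth of ~4 × 10^4 RPE cells/well. Test compound added in seven three-fold dilutions from 30 μM; infection at MOI 1. Media harvested at cytopathic effect (typically 24–72 hpi), serially diluted in PBS, plaque-titrated on Vero-E6 (PFU/ml). EC50 from variable-slope non-linear regression or Hill fit.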

Where two headings read alike, the source gives them in different places.

Usually EC50 stands for the midpoint of the concentration-response curve. For the compound `CC(C)c1nc(CN(C)C(=O)N[C@H](C(=O)N[C@@H](Cc2ccccc2)C[C@H](O)[C@H](Cc2ccccc2)NC(=O)OCc2cncs2)C(C)C)cs1` [Ritonavir], in data set [1], the “screen hit against RVFV” value is “identified” and the EC50 is 26.8 µM.
Turning to `CCCCOc1cc(C(=O)NCCN(CC)CC)c2ccccc2n1` [Dibucaine], the CC50 in the data set “in vitro” (CC50 CTG) is more than 30 µM. For the same compound, in “in vitro” (CC50 CTxG), the CC50 is more than 30 µM. For the same compound, in the data set on EV1 [2], the “antiviral activity in repeat experiments” value is “confirmed antiviral activity” and the EC50 is 0.96 µM. In addition, in the data set on EV1 [3], the “SI (minimal selectivity index, CC50/EC50)” value was more than 15 and the EC50 was found to be 2.05 µM.
Regarding `CNCCC(Oc1ccc(C(F)(F)F)cc1)c1ccccc1` (centres unmarked) [Fluoxatine], the CC50 in the data set “in vitro” (CC50 CTG) was found to be 4.02 µM; in “in vitro” (CC50 CTxG), 7.33 µM.
For the compound `CN(C)c1ccc(O)c2c1C[C@H]1C[C@H]3[C@H](N(C)C)C(O)=C(C(N)=O)C(=O)[C@@]3(O)C(O)=C1C2=O` [Minocycline], the “primary screen hit against HIV-1” value in the data set with HIV-1 (HIV-1, TZM-bl cells) was “anti-HIV-1 agents”. For the same compound, the “validation of anti-HIV-1 hit” value with HIV-1 (HIV-1, TZM-bl cells, validation experiment) is listed as “confirmed”. Besides, in the data set on HIV-1 (Human immunodeficiency virus 1, TZM-bl, read-out: EC50 other), the EC50 is 6.84 µM. Moreover, in data set [1], the “SI (minimal selectivity index, CC50/EC50)” value is on record as more than 11; the “screen hit against RVFV” value is “identified”; the EC50 was determined as 9.52 µM.
Regarding `Cc1ccc2c(c1)c1c3n2CCNC3CCC1` (centres unmarked) [Pirlindole], the CC50 in “in vitro” (CC50 CTG) is 28.5 µM; in “in vitro” (CC50 CTxG), more than 30 µM. The “antiviral activity in repeat experiments” value in the data set with EV1 [2] is on record as “confirmed antiviral activity”. In addition, the EC50 in the data set on EV1 [2] is 8.92 µM; with EV1 [3], 2.71 µM. For the same compound, in the data set on EV1 [3], the “SI (minimal selectivity index, CC50/EC50)” value came out at 11.
On to `CC[C@@]1(O)C(=O)OCc2c1cc1n(c2=O)Cc2cc3c(CN(C)C)c(O)ccc3nc2-1` [topotecan], for which the “screen hit against RVFV” value in data set [1] is “identified”.
As for `COc1cc2ncnc(Nc3ccc(F)c(Cl)c3)c2cc1OCCCN1CCOCC1` [gefitinib], the “screen hit against RVFV” value in data set [1] is given as “identified”.
Regarding `Cc1cccc(C)c1OCC(=O)N[C@@H](Cc1ccccc1)[C@@H](O)C[C@H](Cc1ccccc1)NC(=O)[C@H](C(C)C)N1CCCNC1=O` [Lopinavir], the “SI (minimal selectivity index, CC50/EC50)” value in the data set with ZIKV FB-GWUH-2016 strain [4] is listed as more than 1. The concentration for a half-maximal effect (EC50) was 12 µM in the data set with ZIKV FB-GWUH-2016 strain [4] (read-out: EC50 CTG) and 24.1 µM in the data set with ZIKV FB-GWUH-2016 strain [5]. For the same compound, the CC50 in the data set “in vitro” (CC50 CTG) and in the data set “in vitro” (CC50 CTxG) was more than 30 µM each time. The “antiviral activity in repeat experiments” value with ZIKV FB-GWUH-2016 strain [5] is “confirmed antiviral activity”.
As for `CCN(CCO)CCCC(C)Nc1ccnc2cc(Cl)ccc12` (centres unmarked) [Hydroxychloroquine], the “SI (minimal selectivity index, CC50/EC50)” value in the data set with ZIKV FB-GWUH-2016 strain [4] is more than 1. The values for the EC50 in the data set on ZIKV FB-GWUH-2016 strain [4] (read-out: EC50 CTG) and in the data set on ZIKV FB-GWUH-2016 strain [4] (read-out: EC50 CTxG) were 23 µM and 0.06 µM, respectively. Besides, the CC50 in the data set “in vitro” (CC50 CTG) and in the data set “in vitro” (CC50 CTxG) was more than 30 µM each time. Besides, the “antiviral activity in repeat experiments” value in the data set with ZIKV FB-GWUH-2016 strain [5] is “confirmed antiviral activity”.
For `Nc1ncnc2c([C@@H]3N[C@H](CO)[C@@H](O)[C@H]3O)c[nH]c12` [BCX4430], in the data set on ZIKV FB-GWUH-2016 strain [4], the “SI (minimal selectivity index, CC50/EC50)” value is more than 2. The 50% effective concentration (EC50) in the data set on ZIKV FB-GWUH-2016 strain [4] (read-out: EC50 CTG) turned out to be 18.5 µM; with ZIKV FB-GWUH-2016 strain [4] (read-out: EC50 CTxG), 2.96 µM; in the data set on ZIKV FB-GWUH-2016 strain [5] it was 13.1 µM. The CC50 in “in vitro” (CC50 CTG) and in “in vitro” (CC50 CTxG) was more than 30 µM in each case. The “antiviral activity in repeat experiments” value in the data set with ZIKV FB-GWUH-2016 strain [5] was “confirmed antiviral activity”.
Turning to `C[C@H]1c2cccc(O)c2C(=O)C2=C(O)[C@]3(O)C(=O)C(C(N)=O)=C(O)[C@@H](N(C)C)[C@@H]3[C@@H](O)[C@@H]21` [doxycycline], the “screen hit against RVFV” value in data set [1] is “identified”.

Values taken from article PMC7113852 (Antiviral Research, 2018).
